Active and inactive are the calls of the source. The calls are words filed in the database; no cut-off is given here.
Columns and labels:
[1] = DPPH radical scavenging activity; type: functional
Summary of the method: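 Compound mixed with 0.1 mM acetic acid buffer and warmed to 25 °C for 5 min, then 0.2 mM DPPH in ethanol added. Absorbance read at 517 nm after 30 min. Scavenging rate (%) = {1 − (A − C)/B} × 100, with sample, colour-contrast and blank absorbances. 50% scavenging concentration calculated from the scavenging rate.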

[2] = tested on: Microglia; test: Suppression of LPS-induced NO production in Sprague-Dawley rat microglia after 24 hrs; type: functional, cell-based
Summary of the method: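 Primary microglia from postnatal day-1 Sprague–Dawley rat cortex, grown 10–14 days in MEM/10% FBS, detached by shaking and replated. Cells given LPS 1 µg/mL with compound (1, 5, 10, 20 µM) for 24 h at 37 °C. Supernatant nitrite measured by Griess reaction at 540 nm. Three independent experiments in triplicate.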

[3] = tested on: Cortical neurone; test: Inhibition of glutamate-induced neurotoxicity in mouse cortical neurons assessed as cell death at 5 uM after 24 hrs relative to NMDA; type: functional
Summary of the method: (§1)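 Mixed cortical neuron/glia cultures from fetal day-15 mouse cortex, on poly-D-lysine/laminin. Cytosine arabinoside 10 uM from DIV 6. Cultures exposed in serum-free MEM to 60 µM glutamate plus compound for 24 h at 37 °C. Viability by WST-1 (1:10, 2 h, 37 °C), read at 450 nm with 650 nm reference and normalized to untreated wells. Three independent experiments in triplicate.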

[4] = tested on: Cortical neurone; test: Inhibition of glutamate-induced neurotoxicity in mouse cortical neurons assessed as cell death at 10 uM after 24 hrs relative to NMDA; type: functional; summary of the method: as §1

IC50 [1]	Structure (SMILES)	Activity [2]	Activity [3]	Activity [4]
53.2 µM	COc1cc(/C=C/C(=O)c2cc(F)c(F)c(F)c2)ccc1O	Active	Active	Active
64.6 µM	COc1cc(/C=C/C=O)ccc1O [CONIFERYL ALDEHYDE]			
52.5 µM	COc1cc(/C=C/C(=O)c2ccc(OC)c(F)c2)ccc1O	Active		

The remaining lines, values behind:

Structure (SMILES)	IC50 [1]	Activity [2]	Activity [3]	Activity [4]
COc1cc(/C=C/C(=O)c2ccc([Si](C)(C)C)cc2)ccc1O	52.8 µM	Active		
COc1cc(/C=C/C(=O)c2ccc(C(F)(F)F)cc2)ccc1O	43.8 µM	Active		
COc1cc(/C=C/C(=O)c2c(O)c3ccccc3oc2=O)ccc1O[Si](C)(C)C(C)(C)C	45.5 µM	Active		
COc1cc(/C=C/C(=O)c2c(O)c3ccccc3oc2=O)ccc1O	52.5 µM	Active	Active	Active
COc1cc(/C=C/C(=O)c2ccc3c(c2)OCO3)ccc1O	46 µM	Active	Active	Active

From ChEMBL document CHEMBL1148016, “Synthesis of 1,3-diphenyl-2-propen-1-one derivatives and evaluation of their biological activities” (Bioorg Med Chem, 2007)
